Series [1] has as its system HeLa. The series is described as follows: Observed concentration that required to induce 50% decrease in HeLa cell survival. It counts as functional, cell-based. The conditions noted are these: Homo sapiens, read-out: Log 1/IC50 (converted). The method, boiled down:
(§1)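 HeLa cells seeded at 2000/well and left 20 h, then exposed to five concentrations (final 3.12 to 50 or 100 μM/L, diluted from a 10 mM/L DMSO stock) in triplicate for 72 h. Medium was RPMI 1640 without phenol red with 10% FBS and 25 mM HEPES, pH 7.2. Survival by MTT: 4 h at 37 °C, SDS lysis, A570. Blank was subtracted and values taken as % of untreated control. IC50 is the concentration giving 50% survival loss.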

The test system of series [2] is HeLa. Kind of series: Inhibitory concentration inducing 50% decrease in HeLa cell survival. It counts as functional, cell-based. The conditions noted are these: Homo sapiens. Summed up:
as §1

Series [3] in a line: Partition coefficient (logP). It is filed as physicochemical. As to conditions: octanol/water. Summed up:
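Calculated rather than measured: log P (n-octanol/water) estimated by Crippen's fragmentation method.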

The test system of series [4] is PBMC (Homo sapiens). The series is described as follows: Inhibitory concentration that required to Induced a 50% decrease in PBMC (healthy human's peripheral blood cells) cells survival.
Series [5] relates to PBMC+PHA (Homo sapiens). Kind of series: Inhibitory concentration that required to Induced a 50% decrease in PBMC+PHA (healthy human's peripheral blood cells) cells survival.
Series [6] deals with PBMC (Homo sapiens). The series is described as follows: Selectivity index that required to induce 50% decrease in PBMC (healthy human's peripheral blood cells) cells survival.
Series [7] concerns PBMC+PHA (Homo sapiens). Kind of series: Selectivity index that required to induce 50% decrease in PBMC+PHA (healthy human's peripheral blood cells) cells survival.
For series [8], the system named is PBMC (Homo sapiens). The series is described as follows: Inhibitory concentration that required to induce 50% decrease in PBMC (healthy human's peripheral blood cells) cells survival.
Series [9] deals with PBMC+PHA (Homo sapiens). Kind of series: Inhibitory concentration that required to induce 50% decrease in PBMC+PHA (healthy human's peripheral blood cells) cells survival.
Series [10] deals with PBMC+PHA (Homo sapiens). The series is described as follows: Inhibitory concentration that required to induced a 50% decrease in PBMC+PHA (healthy human's peripheral blood cells) cells survival.

On to `CC(C)(C)c1ccc(C(=O)CC(SCC(=O)O)C(=O)O)cc1` (stereo not drawn), for which the IC50 in the series with HeLa [1] and with HeLa [2] was 1.39 µM throughout. This molecule also yielded a logP in [3] of 2.41.

For `Cc1ccc(C(=O)CC(SCC(=O)O)C(=O)O)cc1` (stereo not drawn), the IC50 in the series on HeLa [1] and in the series with HeLa [2] was 17.3 µM each time. In series [3], this molecule gave a logP of 1.2.

With `CCc1cc(CC)c(C(=O)CC(SCC(=O)O)C(=O)O)c(CC)c1` (stereo not drawn), the IC50 was 0.879 µM in the series with HeLa [1], 19 µM in the series with PBMC (Homo sapiens) [4], 19.9 µM in the series with PBMC+PHA (Homo sapiens) [5] and 0.88 µM with HeLa [2]. This molecule also had a lipophilicity (logP) in series [3] of 3.42. The Si was 21.56 with PBMC (Homo sapiens) [6] and 22.63 with PBMC+PHA (Homo sapiens) [7].

With `CCc1ccc(C(=O)CC(SCC(=O)O)C(=O)O)cc1` (stereo not drawn), the IC50 in the series with HeLa [1] and in the series on HeLa [2] was 4.79 µM each time. This molecule returned a logP in series [3] of 1.61.

Turning to `CC(C)(C)c1ccc(C(C)(C)C)c(C(=O)CC(SCC(=O)O)C(=O)O)c1` (stereo not drawn), the IC50 is 4.36 µM in the series with HeLa [1], 37.1 µM with PBMC+PHA (Homo sapiens) [5], 4.36 µM with HeLa [2] and 43.7 µM in the series on PBMC (Homo sapiens) [8]. The same molecule had a logP in [3] of 4.12. Also, the figures for the Si in the series on PBMC (Homo sapiens) [6] and in the series on PBMC+PHA (Homo sapiens) [7] were 10 and 8.5, respectively.

As to `CCCCc1ccc(C(=O)CC(SCC(=O)O)C(=O)O)cc1` (stereo not drawn), the IC50 with HeLa [1] was 1.91 µM; with HeLa [2] it was 1.92 µM. In series [3], this molecule gave a logP of 2.45.

In the case of `O=C(O)CSC(CC(=O)c1ccc(F)cc1)C(=O)O` (stereo not drawn), the IC50 in the series on HeLa [1] and in the series with HeLa [2] was 20.7 µM each time. The logP in series [3] stood at 0.87.

Take `CC(C)c1cc(C(C)C)c(C(=O)CC(SCC(=O)O)C(=O)O)c(C(C)C)c1` (stereo not drawn): the IC50 in the series with HeLa [1] was 1.66 µM; with PBMC (Homo sapiens) [4], 3.32 µM; in the series with PBMC+PHA (Homo sapiens) [5], 4.78 µM; in the series with HeLa [2], 1.66 µM. This molecule returned a logP in [3] of 4.41. Also, the Si in the series on PBMC (Homo sapiens) [6] was found to be 2; in the series on PBMC+PHA (Homo sapiens) [7], 2.58.

In the case of `CCCCCCCCCCCCc1ccc(C(=O)CC(SCC(=O)O)C(=O)O)cc1` (stereo not drawn), the IC50 in the series with HeLa [1] and in the series with HeLa [2] was 1.71 µM throughout. In series [3], this molecule gave a logP of 5.79.

As to `O=C(O)CS` [THIOGLYCOLIC ACID], the IC50 in the series with HeLa [2], in the series on PBMC (Homo sapiens) [8] and in the series on PBMC+PHA (Homo sapiens) [9] was above 200 µM throughout.

Turning to `Cc1ccc(C(=O)CC(SCC(=O)O)C(=O)O)c(C)c1` (stereo not drawn), the IC50 in the series with HeLa [1] and with HeLa [2] was 3.83 µM throughout. Further, the logP in [3] turned out to be 1.68.

`Cc1ccc(C(=O)CC(SCC(=O)O)C(=O)O)c(Cl)c1` (stereo not drawn): the IC50 in the series on HeLa [1] and with HeLa [2] was 4.73 µM in each case. For the same molecule, in [3], the logP worked out at 1.75.

Turning to `Cc1ccc(C)c(C(=O)CC(SCC(=O)O)C(=O)O)c1` (stereo not drawn), the IC50 with HeLa [1] and in the series with HeLa [2] was 2.68 µM in each case. The molecule further yielded a logP in series [3] of 1.68.

As for `O=C(O)CSC(CC(=O)c1ccc(Cl)cc1)C(=O)O` (stereo not drawn), the values for the IC50 in the series on HeLa [1] and in the series on HeLa [2] were 17.3 µM and 17.2 µM, respectively. For the same molecule, in series [3], the logP worked out at 1.27.

Turning to `CC(C)c1ccc(C(=O)CC(SCC(=O)O)C(=O)O)c(C(C)C)c1` (stereo not drawn), the IC50 with HeLa [1] was 1.1 µM; in the series with PBMC+PHA (Homo sapiens) [10] it was 7.14 µM; with HeLa [2], 1.1 µM; with PBMC (Homo sapiens) [8], 6.79 µM. In series [3], this molecule gave a logP of 3.18. The Si with PBMC (Homo sapiens) [6] is 6.17; with PBMC+PHA (Homo sapiens) [7], 6.49.

Regarding `CC(C)c1ccc(C(=O)CC(SCC(=O)O)C(=O)O)cc1` (stereo not drawn), the IC50 in the series with HeLa [1] and in the series with HeLa [2] was 3.33 µM throughout. In series [3], this molecule gave a logP of 1.94.

As to `Cc1ccc(C(=O)CC(SCC(=O)O)C(=O)O)cc1C` (stereo not drawn), the IC50 in the series with HeLa [1] and with HeLa [2] was 3.81 µM in each case. The lipophilicity (logP) in series [3] was 1.68.

In the case of `CC(C)c1ccc(C(C)C)c(C(=O)CC(SCC(=O)O)C(=O)O)c1` (stereo not drawn), the IC50 in the series on HeLa [1] was 0.644 µM; with HeLa [2], 0.644 µM; with PBMC (Homo sapiens) [8] it was 13.3 µM; with PBMC+PHA (Homo sapiens) [9], 15.7 µM. Moreover, in series [3], the logP was 3.18. The Si with PBMC (Homo sapiens) [6] came out at 20.65; in the series with PBMC+PHA (Homo sapiens) [7] it was 24.33.

With `O=C(O)CSC(CC(=O)c1ccc(Br)cc1)C(=O)O` (stereo not drawn), the IC50 with HeLa [1] is 9.51 µM; in the series on HeLa [2], 9.5 µM. In addition, in series [3], the logP worked out at 1.54.

Consider `O=C(O)CSC(CC(=O)c1ccccc1)C(=O)O` (stereo not drawn), for which the IC50 in the series on HeLa [1] and in the series on HeLa [2] was 15 µM each time. For the same molecule, the logP in [3] worked out at 0.71.

On to `COc1ccc(C(=O)CC(SCC(=O)O)C(=O)O)c(OC)c1OC` (stereo not drawn), for which the IC50 with HeLa [1] and in the series with HeLa [2] was 29.5 µM in each case. Further, in series [3], the lipophilicity (logP) was 0.33.

The values above are taken from ChEMBL document CHEMBL1141166, “2-[(Carboxymethyl)sulfanyl]-4-oxo-4-arylbutanoic acids selectively suppressed proliferation of neoplastic human HeLa cells. A SAR/QSAR study” (J Med Chem, 2005).
